According to ChEMBL document CHEMBL1141208, “Synthesis and biological evaluation of methoxylated analogs of the newer generation taxoids IDN5109 and IDN5390” (Bioorg Med Chem Lett, 2005):

Assays:
MCF7 = assay: Cytotoxic potency in MCF7 human mammary carcinoma cell line after 72 hr exposure by SRB test; type: functional, cell-based; conditions: MCF7, 72 h
Method in brief: (§1)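 Monolayers grown in RPMI-1640 with 5% FCS, 5% NuSerum IV, 20 mM Hepes, 2 mM L-glutamine, 37 °C, 5% CO2. 800–1500 cells/well attached 15–18 h, then given 10 concentrations over a 5-log range (DMSO stock diluted in RPMI/10 mM Hepes) for 72 h. Cells TCA-fixed, sulforhodamine B stained, OD 570 nm. IC50 from Sigmoid-Emax nonlinear regression; means of ≥3 independent experiments ± SE.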

MCF7-DOX = assay: Cytotoxic potency in doxorubicin resistant MCF7 cell line after 72 hr exposure by SRB test; type: functional, cell-based; conditions: Homo sapiens; method in brief: as §1
[1] = Resistance index (IC50 of MCF7 resistant cell line/IC50 of MCF7 sensitive cell line); type: functional, Homo sapiens

Question: For CC(=O)O[C@H]1C(=O)[C@@]2(C)[C@H]([C@H](OC(=O)c3ccccc3)[C@]34OC(=O)O[C@H]3[C@H](OC(=O)[C@H](O)[C@H](CC(C)C)NC(=O)OC(C)(C)C)C(C)=C1C4(C)C)[C@]1(OC(C)=O)CO[C@@H]1C[C@@H]2O [ORTATAXEL], which IC50 (MCF7) is on record?
Answer: The IC50 was 1.6 nM.

Question: What about the IC50 (MCF7-DOX) of the same compound?
Answer: The IC50 was 32 nM.

Question: And the “Ratio IC50” value [1]?
Answer: The value was 20.

Question: For CC(=O)O[C@H]1C(=O)[C@@]2(C)[C@H]([C@H](OC(=O)c3ccccc3)[C@]3(O)C[C@H](OC(=O)[C@H](O)[C@@H](NC(=O)c4ccccc4)c4ccccc4)C(C)=C1C3(C)C)[C@]1(OC(C)=O)CO[C@@H]1C[C@@H]2O [PACLITAXEL], which IC50 (MCF7) is on record?
Answer: The IC50 was 0.6 nM.

Question: What about the IC50 (MCF7-DOX) of the same compound?
Answer: Its IC50 is 585 nM.

Question: And the “Ratio IC50” value [1]?
Answer: Its value is 975.

Question: For COc1cccc(C(=O)O[C@H]2[C@@H]3[C@]4(OC(C)=O)CO[C@@H]4C[C@H](O)[C@@]3(C)C(=O)[C@H](OC(C)=O)C3=C(C)[C@@H](OC(=O)[C@H](O)[C@H](CC(C)C)NC(=O)OC(C)(C)C)[C@@H]4OC(=O)O[C@]42C3(C)C)c1, which IC50 (MCF7) is on record?
Answer: The IC50 was 0.24 nM.

Question: What about the IC50 (MCF7-DOX) of the same compound?
Answer: The IC50 was 4 nM.

Question: And the “Ratio IC50” value [1]?
Answer: The value was 17.

Question: With COc1cccc(C(=O)O[C@H]2[C@H]([C@]3(OC(C)=O)CO[C@@H]3CCO)/C(C)=C(/O)C(=O)C3=C(C)[C@@H](OC(=O)[C@H](O)[C@H](CC(C)C)NC(=O)OC(C)(C)C)[C@@H]4OC(=O)O[C@]42C3(C)C)c1 as the compound, how does the IC50 (MCF7) read?
Answer: Its IC50 is 0.5 nM.

Question: And the IC50 (MCF7-DOX)?
Answer: Its IC50 is 120 nM.

Question: What about the “Ratio IC50” value [1] of the same compound?
Answer: Its value is 240.

Question: With CC(=O)O[C@@]1([C@@H]2/C(C)=C(/O)C(=O)C3=C(C)[C@@H](OC(=O)[C@H](O)[C@H](CC(C)C)NC(=O)OC(C)(C)C)C[C@@](O)([C@H]2OC(=O)c2ccccc2)C3(C)C)CO[C@@H]1CCO as the compound, how does the IC50 (MCF7) read?
Answer: Its IC50 is 11.2 nM.

Question: And the IC50 (MCF7-DOX)?
Answer: Its IC50 is 1040 nM.

Question: What about the “Ratio IC50” value [1] of the same compound?
Answer: Its value is 93.
